Results as given in ChEMBL document CHEMBL2380298, “Synthesis and antimicrobial activity of novel amphiphilic aromatic amino alcohols” (2013).
≈ marks a conversion by molar mass, not a printed value.

Key:
Format in all cases: functional
[1] = test system: Staphylococcus epidermidis; test: Antimicrobial activity against Staphylococcus epidermidis ATCC 12228 by broth dilution method
Staphylococcus aureus [2] = test: Antimicrobial activity against Staphylococcus aureus ATCC 29213 by broth dilution method; details: Staphylococcus aureus, ATCC 29213
Staphylococcus aureus [3] = test: Bactericidal activity against methicillin-resistant Staphylococcus aureus clinical isolate 264 after 24 hrs; details: isolate 264, 24 h
Summary of the method: (§1)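 Bactericidal concentration: 0.1 ml from wells at the MIC dilution and the dilutions on either side was streaked onto tryptic soy agar and incubated 24 h. It was taken as the lowest drug concentration giving no growth (100% killing).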

Staphylococcus aureus [4] = test: Bactericidal activity against methicillin-resistant Staphylococcus aureus clinical isolate 260 after 24 hrs; details: isolate 260, 24 h; summary of the method: as §1
Staphylococcus aureus [5] = test: Bactericidal activity against methicillin-resistant Staphylococcus aureus clinical isolate 259 after 24 hrs; details: isolate 259, 24 h; summary of the method: as §1
Staphylococcus aureus [6] = test: Bactericidal activity against methicillin-resistant Staphylococcus aureus clinical isolate 257 after 24 hrs; details: isolate 257, 24 h; summary of the method: as §1
Staphylococcus aureus [7] = test: Bactericidal activity against methicillin-resistant Staphylococcus aureus clinical isolate 255 after 24 hrs; details: isolate 255, 24 h; summary of the method: as §1
Staphylococcus aureus [8] = test: Bactericidal activity against methicillin-resistant Staphylococcus aureus clinical isolate 238 after 24 hrs; details: isolate 238, 24 h; summary of the method: as §1
Staphylococcus aureus [9] = test: Bactericidal activity against methicillin-resistant Staphylococcus aureus clinical isolate 237 after 24 hrs; details: isolate 237, 24 h; summary of the method: as §1
Staphylococcus aureus [10] = test: Bactericidal activity against methicillin-resistant Staphylococcus aureus clinical isolate 236 after 24 hrs; details: isolate 236, 24 h; summary of the method: as §1
Staphylococcus aureus [11] = test: Bactericidal activity against methicillin-resistant Staphylococcus aureus clinical isolate 235 after 24 hrs; details: isolate 235, 24 h; summary of the method: as §1
Staphylococcus aureus [12] = test: Bactericidal activity against methicillin-resistant Staphylococcus aureus clinical isolate 232 after 24 hrs; details: isolate 232, 24 h; summary of the method: as §1
Staphylococcus aureus [13] = test: Bactericidal activity against methicillin-resistant Staphylococcus aureus clinical isolate 231 after 24 hrs; details: isolate 231, 24 h; summary of the method: as §1
[14] = test system: Staphylococcus epidermidis; test: Bactericidal activity against Staphylococcus epidermidis ATCC 12228 after 24 hrs; details: ATCC 12228, 24 h
Summary of the method: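 MBC: after MIC determination, 0.1 ml from the MIC well and from two dilutions either side streaked on tryptic soy agar, incubated 24 h; MBC taken as lowest concentration giving no growth (100% kill).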

Staphylococcus aureus [15] = test: Bactericidal activity against Staphylococcus aureus ATCC 29213 after 24 hrs; details: ATCC 29213, 24 h; summary of the method: as §1
Candida parapsilosis = test: Antimicrobial activity against Candida parapsilosis ATCC 90030 by broth dilution method; details: Lodderomyces parapsilosis
Nakaseomyces glabratus = test: Antimicrobial activity against Candida glabrata ATCC 18804 by broth dilution method
Candida albicans = test: Antimicrobial activity against Candida albicans ATCC 22019 by broth dilution method
Candida tropicalis = test: Antimicrobial activity against Candida tropicalis ATCC 750 by broth dilution method
Staphylococcus aureus [16] = test: Antimicrobial activity against methicillin-resistant Staphylococcus aureus clinical isolate by broth dilution method
Staphylococcus aureus [17] = test: Antimicrobial activity against methicillin-resistant Staphylococcus aureus clinical isolate 264 by broth dilution method
Staphylococcus aureus [18] = test: Antimicrobial activity against methicillin-resistant Staphylococcus aureus clinical isolate 260 by broth dilution method
Staphylococcus aureus [19] = test: Antimicrobial activity against methicillin-resistant Staphylococcus aureus clinical isolate 257 by broth dilution method
Staphylococcus aureus [20] = test: Antimicrobial activity against methicillin-resistant Staphylococcus aureus clinical isolate 259 by broth dilution method
Staphylococcus aureus [21] = test: Antimicrobial activity against methicillin-resistant Staphylococcus aureus clinical isolate 238 by broth dilution method
Staphylococcus aureus [22] = test: Antimicrobial activity against methicillin-resistant Staphylococcus aureus clinical isolate 255 by broth dilution method
Staphylococcus aureus [23] = test: Antimicrobial activity against methicillin-resistant Staphylococcus aureus clinical isolate 237 by broth dilution method
Staphylococcus aureus [24] = test: Antimicrobial activity against methicillin-resistant Staphylococcus aureus clinical isolate 236 by broth dilution method
Staphylococcus aureus [25] = test: Antimicrobial activity against methicillin-resistant Staphylococcus aureus clinical isolate 235 by broth dilution method
Staphylococcus aureus [26] = test: Antimicrobial activity against methicillin-resistant Staphylococcus aureus clinical isolate 232 by broth dilution method
Staphylococcus aureus [27] = test: Antimicrobial activity against methicillin-resistant Staphylococcus aureus clinical isolate 227 by broth dilution method
Staphylococcus aureus [28] = test: Antimicrobial activity against methicillin-resistant Staphylococcus aureus clinical isolate 231 by broth dilution method
Staphylococcus aureus [29] = test: Antimicrobial activity against methicillin-resistant Staphylococcus aureus clinical isolate 225 by broth dilution method
Staphylococcus aureus [30] = test: Antimicrobial activity against methicillin-resistant Staphylococcus aureus clinical isolate 215 by broth dilution method
Staphylococcus aureus [31] = test: Antimicrobial activity against methicillin-resistant Staphylococcus aureus clinical isolate 218 by broth dilution method
Staphylococcus aureus [32] = test: Antimicrobial activity against methicillin-resistant Staphylococcus aureus clinical isolate 212 by broth dilution method
Staphylococcus aureus [33] = test: Antimicrobial activity against methicillin-resistant Staphylococcus aureus clinical isolate 207 by broth dilution method
Staphylococcus aureus [34] = test: Antimicrobial activity against methicillin-resistant Staphylococcus aureus clinical isolate 205 by broth dilution method
Staphylococcus aureus [35] = test: Antimicrobial activity against methicillin-resistant Staphylococcus aureus clinical isolate 195 by broth dilution method
Staphylococcus aureus [36] = test: Antimicrobial activity against methicillin-resistant Staphylococcus aureus clinical isolate 178 by broth dilution method
Staphylococcus aureus [37] = test: Antimicrobial activity against methicillin-resistant Staphylococcus aureus clinical isolate 176 by broth dilution method
Pseudomonas aeruginosa = test: Antimicrobial activity against Pseudomonas aeruginosa ATCC 27853 by broth dilution method
Escherichia coli = test: Antimicrobial activity against Escherichia coli ATCC 11229 by broth dilution method; details: Escherichia coli, ATCC 11229

**Q.** What does the source list for `CCCCCCCCCCCCCCOc1ccc(CNC(CO)(CO)CO)cc1.Cl`?
**A.** -logMIC [1]: 5.36; MIC ([1]; Staphylococcus epidermidis, ATCC 12228): 2 µg/mL; MIC (Staphylococcus aureus [2]): 2 µg/mL; MBC (Staphylococcus aureus [3]): 64 µg/mL; MBC (Staphylococcus aureus [4]): 8 µg/mL; MBC (Staphylococcus aureus [5]): 2 µg/mL; MBC (Staphylococcus aureus [6]): 8 µg/mL; MBC (Staphylococcus aureus [7]): 16 µg/mL; MBC (Staphylococcus aureus [8]): 4 µg/mL; MBC (Staphylococcus aureus [9]): 4 µg/mL; MBC (Staphylococcus aureus [10]): 8 µg/mL; MBC (Staphylococcus aureus [11]): 8 µg/mL; MBC (Staphylococcus aureus [12]): 8 µg/mL; MBC (Staphylococcus aureus [13]): 4 µg/mL; MBC [14]: 512 µg/mL; MBC (Staphylococcus aureus [15]): 16 µg/mL; MIC (Candida parapsilosis): 8 µg/mL; MIC (Nakaseomyces glabratus): 8 µg/mL; MIC (Candida albicans): 16 µg/mL; MIC (Candida tropicalis): 32 µg/mL; -logMIC (Staphylococcus aureus [16]): 5.03; MIC50 (Staphylococcus aureus [16]; Staphylococcus aureus): 8 µg/mL; MIC90 (Staphylococcus aureus [16]; Staphylococcus aureus): > 1020 µg/mL; MIC (Staphylococcus aureus [17]): 16 µg/mL; MIC (Staphylococcus aureus [18]): 2 µg/mL; MIC (Staphylococcus aureus [19]): 2 µg/mL; MIC (Staphylococcus aureus [20]): 2 µg/mL; MIC (Staphylococcus aureus [21]): 4 µg/mL; MIC (Staphylococcus aureus [22]): 8 µg/mL; MIC (Staphylococcus aureus [23]): 4 µg/mL; MIC (Staphylococcus aureus [24]): 8 µg/mL; MIC (Staphylococcus aureus [25]): 4 µg/mL; MIC (Staphylococcus aureus [26]): 8 µg/mL; MIC (Staphylococcus aureus [27]): > 1020 µg/mL; MIC (Staphylococcus aureus [28]): 2 µg/mL; MIC (Staphylococcus aureus [29]): > 1020 µg/mL; MIC (Staphylococcus aureus [30]): > 1020 µg/mL; MIC (Staphylococcus aureus [31]): 8 µg/mL; MIC (Staphylococcus aureus [32]): > 1020 µg/mL; MIC (Staphylococcus aureus [33]): > 1020 µg/mL; MIC (Staphylococcus aureus [34]): 16 µg/mL; MIC (Staphylococcus aureus [35]): 16 µg/mL; MIC (Staphylococcus aureus [36]): 8 µg/mL; MIC (Staphylococcus aureus [37]): 16 µg/mL; MIC (Pseudomonas aeruginosa): > 256 µg/mL; MIC (Escherichia coli): > 256 µg/mL

**Q.** Which MIC (Candida parapsilosis) does the source give for `CCC(C)n1ncn(-c2ccc(N3CCN(c4ccc(OCC5COC(Cn6cncn6)(c6ccc(Cl)cc6Cl)O5)cc4)CC3)cc2)c1=O` (centres undefined) [ITRACONAZOLE] here?
**A.** Its MIC is over 512 µg/mL.

**Q.** What about the MIC (Nakaseomyces glabratus) of the same compound?
**A.** The MIC was 256 µg/mL (≈ 363 µM).

**Q.** And the MIC (Candida tropicalis)?
**A.** Its MIC is over 512 µg/mL.
